Experimental data reported in ChEMBL document CHEMBL5661968, “Antitumor activity of ZSTK474, a new phosphatidylinositol 3-kinase inhibitor” (J Natl Cancer Inst, 2006).
Activity calls are given as the source filed them. No cut-off for these calls is given here.

What was measured:
[1] = Growth inhibition of human HBC5 cells measured after 48 hrs by sulforhodamine B assay; format: functional
Method in brief: (§1)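 JFCR39 panel lines were grown in RPMI 1640 with 5% FBS, penicillin and streptomycin at 37 °C in 5% CO2. After 48 h of drug exposure, total cellular protein was measured by sulforhodamine B staining. GI50 was calculated by a previously described method.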

[2] = tested on: MDA-MB-231; test: Growth inhibition of human MDA-MB-231 cells measured after 48 hrs by sulforhodamine B assay; format: functional; method in brief: as §1
[3] = tested on: SF-268; test: Growth inhibition of human SF-268 cells measured after 48 hrs by sulforhodamine B assay; format: functional; method in brief: as §1
[4] = tested on: SNB-78; test: Growth inhibition of human SNB-78 cells measured after 48 hrs by sulforhodamine B assay; format: functional; method in brief: as §1
[5] = tested on: KM12; test: Growth inhibition of human KM12 cells measured after 48 hrs by sulforhodamine B assay; format: functional; method in brief: as §1
[6] = tested on: NCI-H460; test: Growth inhibition of human NCI-H460 cells measured after 48 hrs by sulforhodamine B assay; format: functional; method in brief: as §1
[7] = tested on: DMS-273; test: Growth inhibition of human DMS-273 cells measured after 48 hrs by sulforhodamine B assay; format: functional; method in brief: as §1
[8] = tested on: DMS-114; test: Growth inhibition of human DMS-114 cells measured after 48 hrs by sulforhodamine B assay; format: functional; method in brief: as §1
[9] = tested on: OVCAR-3; test: Growth inhibition of human OVCAR-3 cells measured after 48 hrs by sulforhodamine B assay; format: functional; method in brief: as §1
[10] = tested on: OVCAR-4; test: Growth inhibition of human OVCAR-4 cells measured after 48 hrs by sulforhodamine B assay; format: functional; method in brief: as §1
[11] = tested on: SK-OV-3; test: Growth inhibition of human SK-OV-3 cells measured after 48 hrs by sulforhodamine B assay; format: functional; method in brief: as §1
[12] = tested on: MKN-1; test: Growth inhibition of human MKN-1 cells measured after 48 hrs by sulforhodamine B assay; format: functional; method in brief: as §1
[13] = tested on: MKN-45; test: Growth inhibition of human MKN-45 cells measured after 48 hrs by sulforhodamine B assay; format: functional; method in brief: as §1
[14] = tested on: A549; test: Reversible inhibition of PI3K in human A549 cell lysate at 1 uM preincubated with compound for 5 mins followed by [gamma-32p]-ATP addition measured after 20 mins by immunoprecipitation based liquid scintillation spectroscopic analysis; format: subcellular; conditions: time 25.0 min
Method in brief: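 Anti-p85 immunoprecipitates from A549 lysate treated 5 min with 1 μM compound, then split: one aliquot washed four times in 100 mM NaCl, 20 mM Tris pH 7.5 to remove free inhibitor, the other unwashed; both assayed with [γ-32P]ATP and phosphatidylinositol, PI3P counted by scintillation.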

[15] = tested on: MEF; test: Inhibition of PI3K in platelet-derived growth factor induced mouse MEF cells assessed as reduction in membrane ruffling at 1 uM preincubated with compound for 15 mins followed by induction by immunoprecipitation based liquid scintillation spectroscopic analysis; format: cell-based
Method in brief: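 Murine embryonic fibroblasts treated with or without 1 μM compound for 15 min, stimulated with PDGF (10 ng/mL) for 5 min, fixed in 3% formaldehyde 30 min at room temperature, permeabilized with 0.1% Triton X-100, F-actin stained with TRITC-phalloidin (0.1 μg/mL), viewed by fluorescence microscopy.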

[16] = tested on: MEF; test: Inhibition of PI3K in platelet-derived growth factor induced mouse MEF cells assessed as reduction in PIP3 formation at 1 uM preincubated with compound for 15 mins followed by induction by immunoprecipitation based liquid scintillation spectroscopic analysis; format: cell-based
Method in brief: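 Murine embryonic fibroblasts labelled 4 h at 37 °C in phosphate-free DMEM with 25 mM HEPES pH 7.4 and [32P]orthophosphate (0.1 mCi/mL); 1 μM compound for 15 min before PDGF (10 ng/mL) stimulation; PIP3 formation measured.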

[17] = tested on: OVCAR-3; test: Induction of apoptosis in human OVCAR-3 cells assessed as increase in chromatin condensation at 10 uM measured after 48 hrs by Hoechst 33342 staining based fluorescence microscopic analysis; format: functional, cell-based
Method in brief: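 OVCAR3 cells grown 24 h in RPMI 1640 with 5% FBS, then 48 h with or without 10 μM compound; fixed in 1% glutaraldehyde in PBS at 4 °C for 24 h, stained with 167 μM Hoechst 33342, apoptotic cells scored by fluorescence microscopy.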

[18] = tested on: A549; test: Induction of apoptosis in human A549 cells assessed as increase in apoptotic cells at 10 uM measured after 48 hrs by propidium iodide staining based flow cytometric analysis; format: functional, cell-based
Method in brief: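 Cells harvested, washed in ice-cold PBS, fixed in 70% ethanol, washed twice in ice-cold PBS, treated with RNase A (500 μg/mL) at 37 °C for 1 h, stained with propidium iodide (25 μg/mL); DNA content read by flow cytometry.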

[19] = molecular target: Forkhead box protein O3 (Homo sapiens) (UniProt O43524); test: Inhibition of FKHRL1 phosphorylation in Thr-32 residue human A549 cells measured after 3 hrs by immunoblotting analysis; format: cell-based; conditions: dose <= 2.0 µM
Chain of Forkhead box protein O3 (Homo sapiens) (O43524 whole entry): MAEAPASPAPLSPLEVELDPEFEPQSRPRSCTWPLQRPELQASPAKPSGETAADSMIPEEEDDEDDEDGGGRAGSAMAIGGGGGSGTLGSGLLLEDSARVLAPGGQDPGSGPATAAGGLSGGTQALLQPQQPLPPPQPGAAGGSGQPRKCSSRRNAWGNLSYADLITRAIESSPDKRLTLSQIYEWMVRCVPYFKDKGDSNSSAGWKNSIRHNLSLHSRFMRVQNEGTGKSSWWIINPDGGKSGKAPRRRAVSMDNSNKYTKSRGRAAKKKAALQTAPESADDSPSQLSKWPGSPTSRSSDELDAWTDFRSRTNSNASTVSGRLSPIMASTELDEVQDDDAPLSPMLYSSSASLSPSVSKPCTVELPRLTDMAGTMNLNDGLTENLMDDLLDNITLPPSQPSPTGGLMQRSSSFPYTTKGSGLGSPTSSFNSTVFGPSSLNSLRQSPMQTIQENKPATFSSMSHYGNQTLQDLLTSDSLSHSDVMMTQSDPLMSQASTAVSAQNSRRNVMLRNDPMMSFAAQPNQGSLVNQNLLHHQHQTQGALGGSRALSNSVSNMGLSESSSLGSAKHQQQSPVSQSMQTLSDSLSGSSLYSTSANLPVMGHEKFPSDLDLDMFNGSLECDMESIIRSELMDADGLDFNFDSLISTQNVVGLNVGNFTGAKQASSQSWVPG
Method in brief: (§2)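 A549 cells treated over 0 to 2.0 μM; lysed in 10 mM Tris–HCl pH 7.4, 50 mM NaCl, NaF, pyrophosphate, vanadate, EDTA, protease inhibitors, 0.5% NP-40, 0.1% SDS; proteins resolved by SDS-PAGE, blotted to PVDF, probed with phospho-specific antibodies, HRP secondary, ECL detection.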

[20] = molecular target: Tuberin (Homo sapiens) (UniProt P49815); test: Inhibition of TSC-2 phosphorylation at ser-1462 residue in human A549 cells measured after 3 hrs by immunoblotting analysis; format: cell-based; conditions: dose <= 2.0 µM; method in brief: as §2
Chain of Tuberin (Homo sapiens) (P49815 whole entry): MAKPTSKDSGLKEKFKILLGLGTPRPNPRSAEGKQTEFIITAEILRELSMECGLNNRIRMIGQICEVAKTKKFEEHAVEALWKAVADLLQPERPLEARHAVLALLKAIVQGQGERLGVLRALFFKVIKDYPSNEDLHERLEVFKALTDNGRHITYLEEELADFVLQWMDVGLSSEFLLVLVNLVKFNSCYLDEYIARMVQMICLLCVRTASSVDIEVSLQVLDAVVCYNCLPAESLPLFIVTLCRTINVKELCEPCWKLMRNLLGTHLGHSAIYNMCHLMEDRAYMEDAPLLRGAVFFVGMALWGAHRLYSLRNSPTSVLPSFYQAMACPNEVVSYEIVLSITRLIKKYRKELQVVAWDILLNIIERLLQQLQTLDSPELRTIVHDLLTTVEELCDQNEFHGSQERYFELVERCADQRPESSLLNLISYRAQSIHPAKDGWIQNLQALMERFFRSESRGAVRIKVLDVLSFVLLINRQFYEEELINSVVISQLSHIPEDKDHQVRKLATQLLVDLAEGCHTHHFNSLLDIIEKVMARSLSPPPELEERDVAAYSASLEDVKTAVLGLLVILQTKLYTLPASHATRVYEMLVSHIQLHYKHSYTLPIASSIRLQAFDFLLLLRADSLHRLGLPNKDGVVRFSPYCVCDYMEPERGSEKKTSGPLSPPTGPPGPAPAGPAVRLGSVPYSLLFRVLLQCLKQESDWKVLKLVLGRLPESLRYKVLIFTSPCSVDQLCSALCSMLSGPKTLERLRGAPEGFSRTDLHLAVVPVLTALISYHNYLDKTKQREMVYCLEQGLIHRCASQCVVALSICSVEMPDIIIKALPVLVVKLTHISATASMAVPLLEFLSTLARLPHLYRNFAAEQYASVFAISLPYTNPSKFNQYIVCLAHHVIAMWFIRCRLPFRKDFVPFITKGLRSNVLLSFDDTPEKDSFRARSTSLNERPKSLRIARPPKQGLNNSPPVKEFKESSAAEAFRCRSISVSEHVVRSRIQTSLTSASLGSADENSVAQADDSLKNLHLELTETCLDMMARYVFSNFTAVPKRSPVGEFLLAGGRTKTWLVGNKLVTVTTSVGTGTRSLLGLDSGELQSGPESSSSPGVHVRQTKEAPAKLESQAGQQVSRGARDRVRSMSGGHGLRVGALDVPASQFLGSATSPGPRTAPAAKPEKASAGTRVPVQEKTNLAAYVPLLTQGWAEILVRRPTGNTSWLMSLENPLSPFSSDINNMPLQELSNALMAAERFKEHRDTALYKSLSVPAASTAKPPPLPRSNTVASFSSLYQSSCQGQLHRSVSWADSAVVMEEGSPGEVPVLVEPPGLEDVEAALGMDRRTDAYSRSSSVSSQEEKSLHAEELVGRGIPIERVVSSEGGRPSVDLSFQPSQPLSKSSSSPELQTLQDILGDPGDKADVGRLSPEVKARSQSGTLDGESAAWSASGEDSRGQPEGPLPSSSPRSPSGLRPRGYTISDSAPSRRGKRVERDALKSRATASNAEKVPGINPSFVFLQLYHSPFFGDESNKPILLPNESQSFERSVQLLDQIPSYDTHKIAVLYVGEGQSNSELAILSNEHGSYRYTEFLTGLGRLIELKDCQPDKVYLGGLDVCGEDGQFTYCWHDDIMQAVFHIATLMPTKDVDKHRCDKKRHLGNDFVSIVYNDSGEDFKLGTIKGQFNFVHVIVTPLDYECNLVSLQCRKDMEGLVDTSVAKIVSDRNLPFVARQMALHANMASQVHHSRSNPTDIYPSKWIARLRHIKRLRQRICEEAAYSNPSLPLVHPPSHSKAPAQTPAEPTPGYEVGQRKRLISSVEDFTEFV

[21] = Toxicity in nude mouse xenografted with human A549 cells assessed as change in body weight at 800 mg/kg, po administered on day 0 to 13 except for day 3 and 10 measured after 28 days (reference value: 14 %); format: organism-based; conditions: in vivo, 672 h, time 28 day
[22] = […] toxicity in nude mouse xenografted with human A549 cells assessed as change in body weight at 800 mg/kg, po administered on day 0 to 13 except for day 3 and 10 measured after 28 days; format: organism-based; conditions: in vivo, 672 h, time 28 day
[23] = Toxicity in nude mouse xenografted with human A549 cells assessed as change in body weight at 400 mg/kg, po administered on day 0 to 13 except for day 3 and 10 measured after 28 days (reference value: 17 %); format: organism-based; conditions: in vivo, 672 h, time 28 day
[24] = Toxicity in nude mouse xenografted with human WiDr cells assessed as change in body weight at 400 mg/kg, po administered on day 0 to 13 except for day 3 and 10 measured after 28 days (reference value: 17 %); format: organism-based; conditions: in vivo, 672 h, time 28 day
[25] = molecular target: Dual specificity mitogen-activated protein kinase kinase 1 (Homo sapiens) (UniProt Q02750); test: Inhibition of MEK1 phosphorylation at Ser-217/221 residues in human A549 cells measured after 3 hrs by immunoblotting analysis; conditions: dose <= 2.0 µM
Chain of Dual specificity mitogen-activated protein kinase kinase 1 (Homo sapiens) (Q02750 whole entry): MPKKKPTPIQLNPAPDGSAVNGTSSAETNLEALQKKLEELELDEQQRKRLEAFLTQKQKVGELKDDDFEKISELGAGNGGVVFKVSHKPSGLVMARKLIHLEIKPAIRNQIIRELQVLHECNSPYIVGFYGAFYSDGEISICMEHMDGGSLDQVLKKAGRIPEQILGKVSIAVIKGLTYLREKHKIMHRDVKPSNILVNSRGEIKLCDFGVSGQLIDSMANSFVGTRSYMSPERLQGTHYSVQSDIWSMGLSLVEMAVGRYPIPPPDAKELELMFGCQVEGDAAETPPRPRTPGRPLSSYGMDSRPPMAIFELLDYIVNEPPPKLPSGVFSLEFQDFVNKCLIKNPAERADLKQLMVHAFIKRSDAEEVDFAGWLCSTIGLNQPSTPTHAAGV

[26] = tested on: B16-F10; test: Antitumor activity against mouse B16-F10 cells implanted in BDF1 mouse assessed as tumor size relative to control (T/C) at 100 mg/kg, po administered daily measured after 14 days; conditions: 336 h
[27] = tested on: B16-F10; test: Antitumor activity against mouse B16-F10 cells implanted in BDF1 mouse assessed as tumor size relative to control (T/C) at 400 mg/kg, po administered daily measured after 14 days; conditions: 336 h
[28] = tested on: A549; test: Induction of cell cycle arrest in human A549 cells assessed as accumulation of cells at G1 phase at 10 uM incubated for 24 hrs by propidium iodide staining based flow cytometric analysis

## FC(F)c1nc2ccccc2n1-c1nc(N2CCOCC2)nc(N2CCOCC2)n1 [ZSTK-474]
[1]
  GI50: 0.0282 µM
[2]
  GI50: 0.562 µM
[3]
  GI50: 0.646 µM
[4]
  GI50: 0.055 µM
[5]
  GI50: 1.66 µM
[6]
  GI50: 0.468 µM
[7]
  GI50: 0.224 µM
[8]
  GI50: 0.295 µM
[9]
  GI50: 0.0912 µM
[10]
  GI50: 0.182 µM
[11]
  GI50: 0.331 µM
[12]
  GI50: 0.224 µM
[13]
  GI50: 0.288 µM
[14]
  inhibition: Active
[15]
  inhibition: Active
[16]
  inhibition: Active
[17]
  Activity: Active
[18]
  Activity: inactive
[19]
  inhibition: Dose-Dependent Effect
[20]
  inhibition: Dose-Dependent Effect
[21]
  Activity: Non-Toxic
[22]
  Activity: Non-Toxic
[23]
  Activity: 0%
[24]
  Activity: 3%
[25]
  inhibition: inactive
[26]
  T/C at 100 mg/kg: 28.5%
[27]
  T/C at 400 mg/kg: 4.9%
[28]
  Activity: Active
